The text below walks through data of PMC3556220 (Biochimica et biophysica acta, 2012).

In one assay the test system is non-endocrine tumors. Conditions: cited from earlier work.
Assay [1] concerns BON cells. The assay is described as follows: MTT assay of BON cell growth. The assay is classed as cell-based, human. Particulars: for stimulation of BON cell growth, MTT assay: 24 h incubation, serum-free medium, read at 595 nm, mean of 6 experiments. In short, it runs like this: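 BON cells (5 × 10^3/well) were grown 24 h in DMEM/F12K + 10% FBS, washed with PBS, then exposed 24 h to peptides/hormones in serum-free DMEM/F12K, with or without EGFR inhibitor at 1 μM. MTT (1.2 mM final) was present for the last 3 h. Formazan was dissolved in 0.04 N HCl/isopropanol for 5 min at RT and absorbance read at 595 nm. Mean ± SEM, 6 experiments.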
In general terms: Tetrazolium dyes change colour on reduction, which living cells bring about.

Assay [2] concerns EGFR (Y^1068 phosphorylation). The assay is described as follows: Western blot of EGFR Tyr^1068 phosphorylation in BON cells. It counts as cell-based, human. Conditions: for inhibition of NT-stimulated EGFR Y^1068 phosphorylation by antioxidant: NAC or Tiron pre-treatment (one range for both); for inhibition of Bn-analogue-stimulated EGFR Y^1068 phosphorylation by antioxidant: NAC or Tiron pre-treatment; for stimulation of Y^1068 EGFR phosphorylation: Western blot, densitometry. In short, it runs like this:
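BON cells were stimulated with EGF 16 nM or peptides 1 µM for 30 min or over time courses; inhibitor sets used 1 h stimulation. Lysis was in pH 7.5 Triton/deoxycholate buffer with orthovanadate. Equal protein ran on 4–20% SDS-PAGE onto nitrocellulose. Probes: anti-phospho-EGFR Tyr1068 (1:1000, overnight 4 °C), tubulin loading control, HRP secondary, chemiluminescence on film, band densitometry. Mean ± SEM, 3–4 experiments.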
(In general: In western blotting, separated proteins are transferred to a membrane and probed.)

The next assay has as its system QGP-1 cells. Kind of assay: [^3H]-Thymidine uptake, QGP-1 cell growth. It counts as cell-based, human. Particulars: n = 6; for stimulation of cell growth, [^3H]-Thymidine incorporation: 24 h, serum-free medium, EGFR-dependent. Summed up: (§1)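 Plating: BON 1.5 × 10^5/well in DMEM/F12K; QGP-1 4 × 10^4/well in RPMI; both with 10% FBS. After 24 h, cells were serum-starved 24 h, then exposed 24 h to peptides/hormones with or without EGFR inhibitor at 1 µM. [3H]-thymidine was present for the final 6 h. Cells were washed in ice-cold PBS, precipitated in 5% TCA (30 min, 4 °C), dissolved in 0.5 N NaOH/0.5% SDS and scintillation-counted. Mean ± SEM, 6 experiments.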
(In general: Dividing cells build labelled thymidine or BrdU into new DNA.)

The test system of assay [3] is BON cells. Particulars: cited from earlier work; for induction of apoptosis: BON cells.
Assay [4] relates to progressive metastatic NETs. Conditions: phase II trial, patients with progressive metastatic NETs; cited from earlier work.
The test system of a further assay is NCH720 cells. Particulars: broncho-pulmonary NET cell line; cited from earlier work.
For a further assay, the system named is KRJ-I cells. Conditions: cited from earlier work.
For assay [5], the system named is BON cells. Kind of assay: [^3H]-Thymidine uptake, BON cell growth. It counts as cell-based, human. Particulars: 24 h incubation, serum-free medium, mean of 6 experiments. Summed up:
as §1

The subject of assay [6] is non-small-cancer lung cells / lung cancer. Conditions: cited from earlier work.
The test system of another assay is HNSCC. Particulars: cited from earlier work; for cell proliferation: HNSCC.
Assay [7] relates to rat insulinoma cell lines. Particulars: cited from earlier work.
The test system of assay [8] is BON cells. The assay is described as follows: BON cell growth, galanin and CCK/gastrin. The assay is classed as cell-based, human. Particulars: data not shown. Summed up:
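BON cells are grown in DMEM/F12K with 10% FBS, then washed and serum-starved, and test compound is added for 24 h. For the MTT read-out, 5×10^3 cells/well get 1.2 mM MTT (final) for the last 3 h, are lysed in 0.04N HCl/isopropanol, and are read at 595 nm. For thymidine uptake, 1.5×10^5 cells/well are starved 24 h and pulsed with [3H]-thymidine for the final 6 h. Samples are TCA-precipitated, solubilised in NaOH/SDS, and scintillation-counted.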

In another assay the test system is prostate cancer cells. Conditions: cited from earlier work.
Assay [9] has as its system pancreatic adenocarcinoma cells. Particulars: cited from earlier work.

As to `COc1cc2ncnc(Nc3cccc(Cl)c3)c2cc1OC` [AG1478], the “inhibition of cell growth stimulated by various GI hormones/neurotransmitters” value in the assay with non-endocrine tumors is reported as “able to inhibit cell growth”. Moreover, the “inhibition of growth stimulated by each GI hormone, EGF or TGFα, MTT assay” value in the assay on BON cells [1] (BON cells, AG1478 1 μM pre-treatment, 24 h, n = 6) was “completely inhibited”. Besides, the “inhibition of Bn-analogue-stimulated Y^1068 EGFR phosphorylation” value in [2] (AG1478 1 μM, stimulant Bn-analogue, 30 min, n = 4) is reported as “inhibited completely”. Moreover, the “inhibition of EGF-stimulated Y^1068 EGFR phosphorylation” value in assay [2] (AG1478 1 μM, stimulant EGF, 30 min, n = 4) was 88%. In addition, the “inhibition of NT-stimulated Y^1068 EGFR phosphorylation” value in [2] (AG1478 1 μM, stimulant NT, 30 min, n = 4) is listed as “inhibited completely”. Besides, the “inhibition of the increase of cell growth induced by the GI hormones” value in the assay with QGP-1 cells (AG1478 1 μM pre-treatment, [^3H]-Thymidine uptake) is listed as “blocked the increase of cell growth”. In addition, in the assay with BON cells [3], the induction of apoptosis entry is “induces apoptosis” and the “BON cell basal proliferation” value is listed as “completely blocks BON cell basal proliferation”.

Take `CN(C)CCCn1cc(C2=C(c3c[nH]c4ccccc34)C(=O)NC2=O)c2ccccc21` [GF 109203X]: in assay [2] (GF 109203X pre-treatment, NT 1 μM, 1 h, n = 3), the “inhibition of NT-stimulated EGFR Y^1068 phosphorylation by PKC inhibitor” value turned out to be 77%.

As for `CNC(=O)[C@H](Cc1c[nH]c2ccccc12)NC(=O)[C@@H](CC(=O)NO)CC(C)C` [GM 6001], the “reduction of Bn-analogue-stimulated EGFR Y^1068 phosphorylation by MMP inhibitor” value in assay [2] (GM 6001 pre-treatment, Bn-analogue 1 μM, 1 h, n = 3) is recorded as 75%. Further, in [2] (GM 6001 pre-treatment, NT 1 μM, 1 h, n = 3), the “reduction of NT-stimulated EGFR Y^1068 phosphorylation by MMP inhibitor” value amounted to 60%.

On to `COc1cc2ncnc(Nc3ccc(F)c(Cl)c3)c2cc1OCCCN1CCOCC1` [Gefitinib], for which the tumor stabilization entry in [4] is reported as “stabilization of the tumors”. Further, in the assay on BON cells [3], the induction of apoptosis entry is “induces apoptosis” and the “BON cell basal proliferation” value is on record as “completely blocks BON cell basal proliferation”.

For the compound `CC(=O)N[C@@H](CS)C(=O)O` [N-acetylcysteine], in [2] (NT 1 μM, 1 h, n = 3), the “inhibition of NT-stimulated EGFR Y^1068 phosphorylation by antioxidant” value is on record as 37–45%. Besides, in assay [2] (Bn-analogue 1 μM, 1 h, n = 3), the “inhibition of Bn-analogue-stimulated EGFR Y^1068 phosphorylation by antioxidant” value came out at 85%.

`COc1cc2ncnc(Nc3cccc(Br)c3)c2cc1OC` [PD153035]: the “inhibition of cell growth stimulated by various GI hormones/neurotransmitters” value in the assay with non-endocrine tumors was “able to inhibit cell growth”.

`Nc1ncnc2c1cnn2-c1ccccc1` [PP3]: the “reduction of Bn-analogue-stimulated Y^1068 EGFR phosphorylation” value in assay [2] (inhibitor 10 μM, Bn-analogue 1 μM, 1 h, n = 4) is “but not PP3, an inactive PP2 analogue”. The “reduction of NT-stimulated Y^1068 EGFR phosphorylation” value in assay [2] (inhibitor 10 μM, NT 1 μM, 1 h, n = 4) was “but not PP3, an inactive PP2 analogue”.

Consider `O=S(=O)(O)c1cc(O)c(O)c(S(=O)(=O)O)c1` [Tiron], for which the “inhibition of NT-stimulated EGFR Y^1068 phosphorylation by antioxidant” value in assay [2] (NT 1 μM, 1 h, n = 3) is on record as 37–45%. Moreover, the “inhibition of Bn-analogue-stimulated EGFR Y^1068 phosphorylation by antioxidant” value in [2] (Bn-analogue 1 μM, 1 h, n = 3) is 85%.

With `NCCc1c[nH]c2ccc(O)cc12` [serotonin], the cell proliferation result in the assay with NCH720 cells was “stimulates cell proliferation”. Also, in the assay on KRJ-I cells, the “cell proliferation of KRJ-I” value was “stimulates cell proliferation”.

Turning to EGF: Human EGF (Recombinant, E. coli), in the assay with BON cells [1], the “stimulation of BON cell growth, MTT assay” value came out at 30%. Also, in [2] (16 nM, 30 min, n = 4), the “stimulation of Y^1068 EGFR phosphorylation” value is reported as “significantly stimulated”. Besides, the “peak time of Y^1068 EGFR tyrosine phosphorylation” value (shortened to “peak time”) in assay [2] (EGF) came to 2 min. For the same compound, the “t1/2 of Y^1068 EGFR phosphorylation” value in assay [2] (EGF 16 nM, n = 4) was 3 min. In the assay with BON cells [5], the “growth stimulated, [^3H]-Thymidine assessment” value stood at 32%. In the assay on KRJ-I cells, the “growth of KRJ-I cells” value is “can stimulate growth of both KRJ-I cells and BON cells”. Moreover, in the assay on QGP-1 cells, the “stimulation of cell growth, [^3H]-Thymidine incorporation” value (shortened to “stimulation of cell growth”) is recorded as “able to stimulate BON cell growth, as well as in QGP-1 cells”. Moreover, the “growth of BON cells” value in the assay on BON cells [3] is “can stimulate growth of both KRJ-I cells and BON cells”. Besides, in the assay with BON cells [3] (previous studies), the “stimulation of BON cell proliferation (previous studies)” value is “stimulates cell proliferation”.

Turning to “NMB: stimulates cell proliferation in non-small-cancer lung cells”, the cell proliferation result (in assay [6]; with HNSCC) was “stimulate cell proliferation” throughout.

On to TGFα: TGFα, BioVision, for which the “stimulation of BON cell growth, MTT assay” value in the assay on BON cells [1] came to 40%. Moreover, the “stimulation of Y^1068 EGFR phosphorylation” value in assay [2] (3.6 nM, 30 min, n = 4) is “significantly stimulated”. The “growth stimulated, [^3H]-Thymidine assessment” value in the assay on BON cells [5] is 42%. Also, the “growth of KRJ-I cells” value with KRJ-I cells is “increase cell growth”. Further, the “stimulation of cell growth” value in the assay with QGP-1 cells is reported as “stimulated cell growth”.

TGFβ: the “growth of KRJ-I cells” value with KRJ-I cells was “increase cell growth”.

As to “[DTyr^6, β Ala^11, Phe^13, Nle^14]Bn (6–14) [Bn-analogue]”, the “stimulation of Y^1068 EGFR phosphorylation” value in [2] (1 μM, 30 min, n = 4) is on record as “significantly stimulated”. In addition, the “maximal increase of EGFR Y^1068 phosphorylation, dose-response” value in assay [2] (1 μM, n = 4) was determined as 2.4 fold. For the same compound, the “peak time” value in assay [2] (Bn-analogue or NT) turned out to be 60 min. Further, the “increase of EGFR phosphorylation at 62 min” value in assay [2] (time course, 1 μM, 62 min (NT data not shown), n = 4) was 3.4 fold. Further, the “stimulation of cell growth” value in the assay on QGP-1 cells is “stimulated cell growth”.

As for bombesin, the cell proliferation result (in [6]; in the assay with HNSCC) was “stimulate cell proliferation” throughout.

For the compound “bradykinin (RPPGFSPFR; Bradykinin; UniProt P01042 381-389, looked up)”, the “growth of HNSCC” value in the assay with HNSCC (through its B2 receptor) is on record as “stimulates growth of HNSCC”. For the same compound, in assay [2] (1 μM, 30 min, n = 4), the “stimulation of Y^1068 EGFR phosphorylation” value is listed as “significantly stimulated”. The “stimulation of cell growth” value with QGP-1 cells was “able to stimulate BON cell growth, as well as in QGP-1 cells”.

Consider epiregulin: epiregulin, an EGFR ligand, for which the cell growth result in assay [7] is “stimulates cell growth”.

As to “galanin (GWTLNSAGYLLGPHAVGNHRSFSDKNGLTS; Galanin; UniProt P22466 33-62, looked up)”, the “effect on cell growth” value in the assay on BON cells [8] is “did not exert any effect on cell growth”.

For the compound neurotensin [NT], the cell growth entry (in the assay with prostate cancer cells; in assay [9]) was “stimulate cell growth” in each case. Besides, in [2] (1 μM, 30 min, n = 4), the “stimulation of Y^1068 EGFR phosphorylation” value is reported as “significantly stimulated”. The “maximal increase of EGFR Y^1068 phosphorylation, dose-response” value in assay [2] (1 μM, n = 4) was 2.6 fold. In addition, the “peak time” value in assay [2] (Bn-analogue or NT) is recorded as 60 min. Also, the “stimulation of cell growth” value in the assay on QGP-1 cells is “stimulated cell growth”.
